Experimental data: ChEMBL document CHEMBL3351236, “Prodrug oncrasin-266 improves the stability, pharmacokinetics, and safety of NSC-743380” (Bioorg Med Chem, 2014)
Activity calls are given as the source filed them. No cut-off for these calls is given here.

Experiments:
[1] = test system: Mus musculus; test: Toxicity in Balb/c mouse assessed as histopathological changes in liver at 150 mg/kg, ip dosed once using compound formulated in Solutol HS15 and ethyl alcohol measured after 48 hrs; conditions: in vivo
[2] = test system: Tumour; test: Drug level in tumor of Balb/c mouse xenografted with human Calu3 cells assessed as aldehyde metabolite level at 60 mg/kg, iv using compound formulated in Solutol HS15 and ethyl alcohol measured after 24 hrs by HPLC/MS method; format: ADME, organism-based, Neoplasm, Calu-3; set-up: dose 60 mg/kg, route intravenous; conditions: in vivo
Summary of the method: (§1)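 Nude mice bearing subcutaneous Calu3 xenografts, 1 mouse per treatment group. Organs and tumor were taken 24 h later and kept at −80°C, then homogenized in methanol (50 mg/ml) on ice. Homogenate was extracted with acetonitrile containing 0.2% formic acid plus an internal standard, centrifuged, and the supernatant analyzed by HPLC/MS.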

[3] = test system: Lung; test: Drug level in lung of Balb/c mouse xenografted with human Calu3 cells assessed as aldehyde metabolite level at 60 mg/kg, iv using compound formulated in Solutol HS15 and ethyl alcohol measured after 24 hrs by HPLC/MS method; format: ADME, organism-based, Calu-3; set-up: dose 60 mg/kg, route intravenous; conditions: in vivo
Summary of the method: as §1

[4] = Half life in Balb/c mouse at 25 mg/kg, iv using compound formulated in Solutol HS15 and ethyl alcohol by HPLC/MS method; format: ADME, organism-based; set-up: dose 25 mg/kg, route intravenous; conditions: in vivo
Summary of the method: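 Balb/c mice received 25 mg/kg by tail vein in Solutol HS15/ethanol vehicle. Blood was drawn from the tail vein at 0, 1, 2, 3.5, 7 and 24 h, 3 mice per time point, into lithium-heparin tubes. Plasma (50 µl) was precipitated with 150 µl acetonitrile containing 0.2% formic acid and internal standard, iced 15 min, centrifuged, and the supernatant analyzed by HPLC/MS for parent and released drug.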

[5] = test system: Spleen; test: Drug level in spleen of Balb/c mouse xenografted with human Calu3 cells assessed as aldehyde metabolite level at 60 mg/kg, iv using compound formulated in Solutol HS15 and ethyl alcohol measured after 24 hrs by HPLC/MS method; format: ADME, organism-based, Calu-3; set-up: dose 60 mg/kg, route intravenous; conditions: in vivo
Summary of the method: as §1

[6] = Stability in injectable solution with Solutol HS15 and ethyl alcohol and 0.9% NaCl assessed as drug hydrolysis within 7 hrs at 37 degC by HPLC method; format: physicochemical; conditions: read-out: Drug degradation
[7] = Drug level in intestine of Balb/c mouse xenografted with human Calu3 cells at 60 mg/kg, iv using compound formulated in Solutol HS15 and ethyl alcohol measured after 24 hrs by HPLC/MS method; format: ADME, organism-based, Calu-3; set-up: dose 60 mg/kg, route intravenous; conditions: read-out: Drug uptake
Summary of the method: as §1

[8] = test system: Mus musculus; test: Toxicity in Balb/c mouse assessed as serum ALT level at 150 mg/kg, ip dosed daily for 3 days using compound formulated in Solutol HS15 and ethyl alcohol measured on day 6; format: organism-based; set-up: dose 150 mg/kg, route intraperitoneal; conditions: in vivo, 72 h
[9] = Drug level in tumor of Balb/c mouse xenografted with human Calu3 cells at 60 mg/kg, iv using compound formulated in Solutol HS15 and ethyl alcohol measured after 24 hrs by HPLC/MS method; format: ADME, organism-based, Neoplasm, Calu-3; set-up: dose 60 mg/kg, route intravenous; conditions: read-out: Drug uptake
Summary of the method: as §1

[10] = test system: Mus musculus; test: Toxicity in Balb/c mouse assessed as mortality at 150 mg/kg, ip dosed daily for 3 days using compound formulated in Solutol HS15 and ethyl alcohol measured on day 5; format: organism-based; set-up: dose 150 mg/kg, route intraperitoneal; conditions: in vivo, 72 h
[11] = test system: Mus musculus; test: Toxicity in Balb/c mouse assessed as serum ALT level at 25 mg/kg, ip dosed daily for 8 days using compound formulated in Solutol HS15 and ethyl alcohol measured on day 6; format: organism-based; set-up: dose 25 mg/kg, route intraperitoneal; conditions: in vivo, 192 h
[12] = Drug level in lung of Balb/c mouse xenografted with human Calu3 cells at 60 mg/kg, iv using compound formulated in Solutol HS15 and ethyl alcohol measured after 24 hrs by HPLC/MS method; format: ADME, organism-based, Calu-3; set-up: dose 60 mg/kg, route intravenous; conditions: read-out: Drug uptake
Summary of the method: as §1

[13] = test system: NCI-H460; test: Anticancer activity against human H460 cells at 0.03 to 30 uM by sulforhodamine B assay; format: functional, cell-based
Summary of the method: (§2)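 Sulforhodamine B viability assay on lung cancer cells exposed to a range of compound concentrations for 3 days. Untreated reference: DMSO-treated cells set as 100. Values are mean ± SD of quadruplicate wells.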

[14] = test system: NCI-H1299; test: Anticancer activity against human H1299 cells at 0.03 to 30 uM by sulforhodamine B assay; format: functional, cell-based
Summary of the method: as §2

[15] = test system: Intestine; test: Drug level in intestine of Balb/c mouse xenografted with human Calu3 cells assessed as aldehyde metabolite level at 60 mg/kg, iv using compound formulated in Solutol HS15 and ethyl alcohol measured after 24 hrs by HPLC/MS method; format: ADME, organism-based, Calu-3; set-up: dose 60 mg/kg, route intravenous; conditions: in vivo
Summary of the method: as §1

[16] = test system: NCI-H157; test: Anticancer activity against human NCI-H157 cells at 0.03 to 30 uM by sulforhodamine B assay; format: functional, cell-based
Summary of the method: as §2

[17] = test system: Kidney; test: Drug level in kidney of Balb/c mouse xenografted with human Calu3 cells assessed as aldehyde metabolite level at 60 mg/kg, iv using compound formulated in Solutol HS15 and ethyl alcohol measured after 24 hrs by HPLC/MS method; format: ADME, organism-based, Calu-3; set-up: dose 60 mg/kg, route intravenous; conditions: in vivo
Summary of the method: as §1

[18] = test system: Mus musculus; test: Toxicity in Balb/c mouse assessed as serum AST level at 25 mg/kg, ip dosed daily for 8 days using compound formulated in Solutol HS15 and ethyl alcohol; conditions: in vivo, 192 h
[19] = Stability in powder form at 4 degC to 37 degC after 1 to 14 days by HPLC method; format: physicochemical
Summary of the method: (§3)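 Powders were kept at 4°C, room temperature (21°C) or 37°C and sampled for up to 90 days. Each aliquot was dissolved in DMSO, diluted with 9 volumes acetonitrile, and analyzed by HPLC for purity.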

[20] = test system: Liver; test: Drug level in liver of Balb/c mouse xenografted with human Calu3 cells assessed as aldehyde metabolite level at 60 mg/kg, iv using compound formulated in Solutol HS15 and ethyl alcohol measured after 24 hrs by HPLC/MS method; format: ADME, organism-based, Calu-3; set-up: dose 60 mg/kg, route intravenous; conditions: in vivo
Summary of the method: as §1

[21] = test system: Mus musculus; test: Toxicity in Balb/c mouse assessed as changes in blood cell parameters at 150 mg/kg, ip dosed daily for 3 days using compound formulated in Solutol HS15 and ethyl alcohol measured after 48 hrs; format: organism-based; set-up: dose 150 mg/kg, route intraperitoneal; conditions: in vivo
[22] = Stability in injectable solution with Solutol HS15 and ethyl alcohol and 0.9% NaCl assessed as drug hydrolysis within 7 hrs at room temperature by HPLC method; format: physicochemical; conditions: 7 h
[23] = test system: Mus musculus; test: Toxicity in Balb/c mouse assessed as serum AST level at 150 mg/kg, ip dosed daily for 3 days using compound formulated in Solutol HS15 and ethyl alcohol measured on day 6; format: organism-based; set-up: dose 150 mg/kg, route intraperitoneal; conditions: in vivo, 72 h
[24] = Stability in powder form in non-evacuated chambers at 37 degC after 1 to 14 days by HPLC method; format: physicochemical
Summary of the method: as §3

[25] = Stability in powder form in non-evacuated chambers at 37 degC after 14 days by HPLC method; format: physicochemical; conditions: read-out: Stability
Summary of the method: as §3

[26] = test system: Calu-3; test: Anticancer activity against human Calu3 cells at 0.03 to 30 uM by sulforhodamine B assay; format: functional, cell-based
Summary of the method: as §2

[27] = test system: Mus musculus; test: Toxicity in Balb/c mouse assessed as mortality level at 300 mg/kg, ip using compound formulated in Solutol HS15 and ethyl alcohol measured after 3 days; format: organism-based; set-up: dose 300 mg/kg, route intraperitoneal; conditions: in vivo, 72 h
Summary of the method: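 Acute toxicity: 3 Balb/c mice (7–8 weeks) per group, given i.p. 300 mg/kg on day 1 and again on day 2. Deaths were recorded by day; survivors were followed for 2 weeks.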

[28] = test system: Mus musculus; test: Toxicity in Balb/c mouse assessed as serum ALP level at 25 mg/kg, ip dosed daily for 8 days using compound formulated in Solutol HS15 and ethyl alcohol measured on day 6; format: organism-based; set-up: dose 25 mg/kg, route intraperitoneal; conditions: in vivo, 192 h
[29] = Stability in stock solution with Solutol HS15 and ethyl alcohol solvent at room temperature by HPLC method; format: physicochemical
Summary of the method: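 Stock solutions were made by dissolving compound in 75% (w/v) Solutol HS15 in ethanol (about 20% v/v ethanol). Final concentrations were 8 mg/ml for prodrug and 5 mg/ml for parent. Stocks were stored at 4°C or room temperature; aliquots were frozen at −20°C before HPLC.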

[30] = test system: Mus musculus; test: Toxicity in Balb/c mouse assessed as serum ALP level at 150 mg/kg, ip dosed daily for 3 days using compound formulated in Solutol HS15 and ethyl alcohol measured on day 6; format: organism-based; set-up: dose 150 mg/kg, route intraperitoneal; conditions: in vivo, 72 h

OCc1cn(Cc2cccc(Cl)c2)c2ccccc12
Activity [1]: Toxic | Drug uptake [2]: 1.7 µg/g | Drug uptake [3]: 34.3 µg/g | half-life [4]: 30 min | Drug uptake [5]: 19.9 µg/g | degraded at 7 h [6]: > 20% | concentration at 24 h [7]: 14300 ng/g | Activity [8]: 1936 U/L | concentration at 24 h [9]: 4200 ng/g | Activity [10]: Toxic | Activity [11]: 80.3 U/L | concentration at 24 h [12]: 4200 ng/g | Activity [13]: Active | Activity [14]: inactive | Drug uptake [15]: 30.1 µg/g | Activity [16]: Active | Drug uptake [17]: 31 µg/g | Activity [18]: 206.7 U/L | Stability [19]: Stable | Drug uptake [20]: 25 µg/g | Activity [21]: Non-toxic | Stability [22]: Stable | Activity [23]: 4045 U/L | Stability [24]: Unstable | remaining at 336 h [25]: < 5% | Activity [26]: Active | Activity [27]: Toxic | Activity [28]: 44 U/L | Stability [29]: 1 weeks | Activity [30]: 3 U/L
